# A selection: hits, their analogues and other compounds. The true share with any hit is near 3.8%.
# hERG rescue = hERG rescue from dofetilide block, primary screen, cell-based, CHO-hERG, FluxOR thallium flux, dofetilide IC70 | Voltage-gated inwardly rectifying potassium channel KCNH2 (Homo sapiens), Q12809 | dofetilide IC70 present | activation (rescue from dofetilide block), less the hit threshold, % at 10 µM | 310,000 compounds, 0.51% hits | AID 1511, 2009;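 active means activation above the mean of controls blocked by dofetilide plus 5 SD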;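 further: thallium influx through hERG after potassium depolarization seen as dye fluorescence rise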
# KCNK3 block = human KCNK3 channel inhibitors, primary screen, CHO cells, FluxOR thallium flux, B-score; 340,000 compounds, 0.84% hits; AID 602410, 2012; B-score at 10 µM; FluxOR fluorescence; hits give low values; Potassium channel subfamily K member 3 (Homo sapiens), O14649;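 active means B-score under library mean minus 4 SD, starting fluorescence ratio at most library mean plus 5 SD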;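 further: more negative B-score means stronger inhibition of thallium flux through KCNK3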
# KCNQ1 block = inhibitors of human KCNQ1 channel, primary screen, cell-based, thallium flux, high-throughput. Potassium voltage-gated channel subfamily KQT member 1 (Homo sapiens), P51787. CHO-K1 KCNQ1, FluxOR thallium flux fluorescence; hits give high values. B-score at 10 µM. 310,000 compounds, 1.3% hits. AID 2642, 2010;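 active means compounds whose thallium flux B-score, printed positive for inhibition, exceeds three library SD while starting fluorescence stays within three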;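 further: channel opened by potassium depolarization with thallium stimulus after 20 min compound exposure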
# KCNK9 block = KCNK9 potassium channel inhibitors, primary screen, HEK293 cells, thallium flux; Potassium channel subfamily K member 9 (Homo sapiens), Q9NPC2; B-score at 10 µM; 310,000 compounds, 1.2% hits; AID 488922, 2010; FluxOR thallium flux fluorescence; hits give low values;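 active means ratio B-score over 3 SD below the library mean, with starting fluorescence within 5 SD of its mean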;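 further: negative B-score means less thallium flux so channel inhibition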
# Kir21 inh = inhibitors of mouse Kir2.1 inward-rectifier potassium channel. Inward rectifier potassium channel 2 (Mus musculus), P35561. HEK293-Kir2.1, FluxOR thallium flux fluorescence; hits give low values. B-score at 10 µM. 310,000 compounds, 0.85% hits;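 active means fluorescence ratio B-score at or below minus 3 SD of library scores, with starting-brightness B-score within 2 SD, cut at about -4.2 in these data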;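 further: channel flux triggered by added potassium and thallium sulfate stimulus; B-score of peak minus minimum fluorescence over baseline after thallium stimulus; more negative B-score means stronger Kir2.1 block with less thallium influx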
# Target sequence (P35561 whole entry, looked up): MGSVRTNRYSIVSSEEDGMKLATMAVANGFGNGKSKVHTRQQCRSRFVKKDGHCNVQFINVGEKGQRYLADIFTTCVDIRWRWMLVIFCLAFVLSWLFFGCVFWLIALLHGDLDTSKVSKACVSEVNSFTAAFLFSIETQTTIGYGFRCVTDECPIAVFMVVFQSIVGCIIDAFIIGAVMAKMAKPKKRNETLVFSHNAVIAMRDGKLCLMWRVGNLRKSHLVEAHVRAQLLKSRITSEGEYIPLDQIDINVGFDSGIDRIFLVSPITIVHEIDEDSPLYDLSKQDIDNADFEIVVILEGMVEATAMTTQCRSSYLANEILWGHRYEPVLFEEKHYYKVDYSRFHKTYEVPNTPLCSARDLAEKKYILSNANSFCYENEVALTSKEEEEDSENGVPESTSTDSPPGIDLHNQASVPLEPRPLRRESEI
# KCNQ1 pot = potentiators or activators of KCNQ1 channel, primary screen, cell-based, thallium flux, high-throughput. Potassium voltage-gated channel subfamily KQT member 1 (Homo sapiens), P51787. CHO-K1 KCNQ1, thallium flux FluxOR fluorescence; hits give high values. B-score at 10 µM. 310,000 compounds, 0.35% hits;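 active means fluorescence ratio B-score, a plate-corrected score, at least three library SD, with initial intensity B-score within 5 SD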
#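 Medium – assay buffer, equal DMSO in all wells · Material – CHO-K1 cell line with stable KCNQ1 potassium channel expression · Signal – kinetic FluxOR thallium fluorescence, 10-s 1-Hz baseline, 110-s post-stimulus read · Compound – single concentration per compound, DMSO matched to controls · Schedule – 37 °C overnight plating, 90-min dark dye load, 20-min compound pretreatment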
# Starred values were filed as active, the others as inactive; i = inactive; . = not tested or not shown.
SMILES,hERG rescue,KCNK3 block,KCNQ1 block,KCNK9 block,Kir21 inh,KCNQ1 pot
CCOC(=O)N(NC(=O)C(O)(CC(C)C)CC(C)C)c1ccccc1,-5.8,i,i,i,-0.15,i
CC(C)(C)c1ccc(OCCC(=O)Nc2cccc(S(=O)(=O)N3CCOCC3)c2)cc1,-10.9,i,i,i,1.74,i
CCCc1cnc(NCCNCC(O)COc2ccc(Cl)c(Cl)c2)nc1 (configuration not stated),-32.8,i,i,i,-6.47*,i
O=C(c1ccco1)N(CCC(c1ccccc1)c1ccco1)Cc1ccccc1 (configuration not stated),-15.8,i,i,-7.16*,-1.02,i
CN(C)S(=O)(=O)N(Cc1ccc(Br)cc1)c1ccccc1,-8.2,i,i,-7.43*,-2.64,i
CCc1ccc(C(C)NC(=O)C2CCCC2)cc1 (configuration not stated),4.9*,i,i,i,0.99,i
CCOc1ccc(/C=C/[N+](=O)[O-])c2ccccc12,-6.3,i,i,i,-8.31*,i
CCCN1C2CCCC1CC(NC(=O)c1ccccc1OC)C2 (configuration not stated),-4.8,i,8*,i,-0.49,i
COC(=O)C1Cc2c([nH]c3ccccc23)C2(CCN(Cc3ccccc3)CC2)N1 (configuration not stated),-6.9,i,i,i,-6.85*,i
Cn1cc(CN2CCC(n3nccc3NC(=O)Cc3ccccc3)CC2)cn1,-9.0,i,i,i,0.16,i
N=c1n(Cc2ccccc2Cl)c2ccccc2n1CC(O)c1ccco1 (configuration not stated),-10.5,i,i,i,-5.22*,i
Cn1c(C(=O)N2CCCC(C(=O)NCCN3CCOCC3)C2)cc2sccc21 (configuration not stated),7.3*,i,i,i,0.21,i
CCC(C)n1c(SC(C)C#N)nc2ccccc2c1=O (configuration not stated),5.0*,i,i,i,-3.81,i
Cn1c(=O)c(C#N)c(-c2ccc(F)cc2)c2cc(C(=O)c3cc(Cl)cc(Cl)c3O)cnc21,-15.5,i,11*,i,-4.02,i
CSCCC(NC(=O)c1ccccc1)C(=O)N1CC(C)OC(C)C1 (configuration not stated),.,i,.,.,.,.
CNC(=O)CSCc1cnn(-c2ccccc2)c1-n1cccc1,-4.9,i,i,i,-0.6,i
COc1ccc(-c2csc3ncnc(N4CCN(C(=O)c5ccco5)CC4)c23)cc1,-22.9,i,i,i,0.9,i
CC(C)c1ccc2c(c1)C(N1CCNCC1)Cc1ccc(F)cc1S2 (configuration not stated),-30.4,i,i,i,-5.22*,i
CCOC(=O)C1CCN(S(=O)(=O)c2cccc3nonc23)CC1,14.4*,i,i,i,1.25,i
CCCN(CCC)C1=CC(=[N+]2CCCC2)CC(C)(C)C1,-12.5,i,6*,i,-4.01,i
CN(C)CCCN(C(=O)CCOc1ccccc1)c1nc2c(F)cccc2s1,-14.5,i,i,i,-0.23,18*
COc1cc(CNCCc2c[nH]c3ccccc23)ccc1OCc1ccccc1F,-27.2,i,i,i,-8.18*,i
O=c1nc(Nc2ccc([N+](=O)[O-])cc2)[nH]c(=O)[nH]1,-2.3,i,i,i,0.32,i
CC[C@H](C)[C@H]1O[C@]2(CC[C@@H]1C)C[C@@H]1C[C@@H](CC=C(C)[C@@H](O[C@H]3C[C@H](OC)[C@@H](O[C@H]4C[C@H](OC)[C@@H](O)[C@H](C)O4)[C@H](C)O3)[C@@H](C)C=CC=C3CO[C@@H]4[C@H](O)C(C)=C[C@@H](C(=O)O1)[C@]34O)O2,.,i,.,.,.,.
COc1ccc(C)cc1C1=Nc2ccccc2C1(C)C,-5.5,i,i,i,-4.97*,i

# Assay outcomes: PubChem BioAssay, Johns Hopkins Ion Channel Center
